Assay results from ChEMBL document CHEMBL1124033, “N-aryl 3-halogenated azetidin-2-ones and benzocarbacephems, inhibitors of beta-lactamases” (J Med Chem, 1988).

Biological target: Beta-lactamase TEM (Escherichia coli, UniProt P62593)
Test: Inhibition constant (Ki) for TEM-1 beta-lactamase
In short: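 Partially purified plasmid pBR322-encoded TEM-1 β-lactamase; computerized microacidimetric assay at pH 7, 37 °C. Time-dependent inactivation was checked by monitoring activity after enzyme preincubation with inhibitor at 1 to 100 concentrations.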

Sequence of Beta-lactamase TEM (P62593 whole entry): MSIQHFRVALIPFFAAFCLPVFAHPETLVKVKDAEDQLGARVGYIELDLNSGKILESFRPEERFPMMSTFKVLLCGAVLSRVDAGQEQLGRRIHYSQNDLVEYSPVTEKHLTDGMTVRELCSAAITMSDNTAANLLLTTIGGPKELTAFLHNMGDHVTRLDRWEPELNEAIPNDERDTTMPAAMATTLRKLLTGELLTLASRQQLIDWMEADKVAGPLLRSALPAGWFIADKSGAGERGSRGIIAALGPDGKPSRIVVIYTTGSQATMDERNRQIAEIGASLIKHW

SMILES | Ki [µM]
O=C(O)c1ccc2c(c1)N1C(=O)CC1CC2Cl (stereo unspecified) | 50
Cc1ccc(C(=O)O)cc1N1CC(Br)(Br)C1=O | 160
Cc1ccc(C(=O)O)cc1N1CCC1=O | 10
Cc1ccc(C(=O)O)cc1N1CC(F)(Br)C1=O (stereo unspecified) | 60
O=C(O)c1ccc2c(c1)N1C(=O)CC1CC2F (stereo unspecified) | 39
Cc1ccc(C(=O)O)cc1N1CC(F)C1=O (stereo unspecified) | 20
O=C(O)c1ccc2c(c1)N1C(=O)CC1CC2 (stereo unspecified) | 20
Cc1ccc(C(=O)O)cc1N1CC(F)(F)C1=O | 83
Cc1ccc(C(=O)O)cc1N1CC(Br)C1=O (stereo unspecified) | 40
Cc1onc(-c2ccccc2Cl)c1C(=O)N[C@@H]1C(=O)N2[C@@H]1SC(C)(C)[C@@H]2C(=O)O [CLOXACILLIN] | 13
CC1(C)S[C@@H]2[C@H](NC(=O)Cc3ccccc3)C(=O)N2[C@H]1C(=O)O [PENICILLIN G] | 20
